CaV13 ICDI inh: Primary screen for inhibitors of IQ motif and Ca2+-dependent inactivation inhibitor domain binding in CACNA1D, Förster resonance energy transfer in living cells, …; HEK cells, CFP/YFP FRET ICDI-IQ, plate reader, 10 min; percent FRET-ratio fall versus neutral wells; inhibition, % at 12.3 µM; hit rate 0.098% among 340,000; AID 743397;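 active = mean replicate inhibition of at least 30% and at least 1% of replicates passing that level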;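 also: 0% = median of the neutral control wells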
ARNT TACC3 PPI: disruptors of ARNT/TACC3 protein interaction, primary screen, biochemical, AlphaScreen, single concentration | inhibition, % at 9.99 µM | hit rate 0.66% among 390,000 | Transforming acidic coiled-coil-containing protein 3 (Homo sapiens), Q9Y6A5 | AlphaScreen His-ARNT PAS-B/GST-TACC3 binding, luminescence; TACC3 fragment carries E629A point mutation;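 active = mean inhibition of replicates at least 50% and at least half of replicates each reaching 50%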;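 also: 0% = complete ARNT plus TACC3 wells and 100% = ARNT alone without TACC3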
CAL PDZ FP-1: untagged CAL PDZ binding inhibitors, primary screen, biochemical, fluorescence polarization, HTS; purified CAL PDZ, TMR-peptide fluorescence polarization, 1 h; inhibition, % at 24.9 µM; hit rate 0.92% among 300,000; AID 602252, 2012;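 active = mean inhibition of at least 30% with at least half of replicates also reaching 30%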;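 also: 0% = DMSO neutral control and 100% = excess unlabeled competitor peptide PRC23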
CAL PDZ FP-2: CAL PDZ peptide-binding inhibitors, primary screen, biochemical, fluorescence polarization, Cer-tagged CAL PDZ, HTS | Golgi-associated PDZ and coiled-coil motif-containing protein (Homo sapiens), Q9HD26 | purified CAL PDZ, TMR-peptide fluorescence polarization, 1 h | inhibition, % at 20 µM | hit rate 0.02% among 330,000 | AID 504414, 2011;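 active = highest replicate inhibition of at least 40%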;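 also: plate controls were DMSO neutral control wells for no effect and unlabeled competitor peptide control wells for full effect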
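Material: tagged CAL PDZ domain; buffer or medium: 25 mM sodium phosphate pH 7.4, 150 mM NaCl, TCEP, IgG, Thesit; compound dosing: single point, 20 µM; schedule: 1 h incubation at room temperature before polarization reading; measured by: FP readout, S and P plane fluorescence; read-out basis: percent inhibition from loss of millipolarization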
* marks the source's active call; other numbers are inactive results; . = no result given. Shown are actives, neighbours in structure and some others; about 1.2% of the full set was active somewhere.

SMILES	CaV13 ICDI inh	ARNT TACC3 PPI	CAL PDZ FP-1	CAL PDZ FP-2
CCC(=O)Nc1ccc2c(c1)C(=O)N(C)C[C@@H](OC)[C@H](C)CN(Cc1cccnc1)[C@H](C)CO2	.	-6	.	.
Nc1nc(SCc2ccccc2)c2ncn(Cc3ccccc3)c2n1	-6	-8	41*	-1
C/C(=N\NC(=O)c1nnn(-c2nonc2N)c1CN(C)c1ccccc1)c1ccc(O)cc1	-7	6	-1	-1
COc1ccc(NC(=O)COC(=O)/C=C/c2ccccc2[N+](=O)[O-])cc1	-9	-7	-2	-1
CC(=NNc1nc2ccccc2s1)c1ncccn1	-2	63*	0	-1
C/C=C/c1ccc([C@@H]2[C@@H](CO)N[C@@H]2CN(CC(C)C)C(=O)c2ccccn2)cc1	.	5	.	.
CNC[C@H]1Oc2ccc(NC(=O)Cc3ccccc3)cc2C(=O)N([C@H](C)CO)C[C@H]1C	.	15	.	.
C[C@H](CO)N1C[C@H](C)[C@H](CN(C)C(=O)CCC(F)(F)F)OCCCC[C@H](C)Oc2ccc(NS(=O)(=O)c3cccs3)cc2C1=O	.	-4	.	.
O=[N+]([O-])c1cccc(-c2n[nH]c(=S)n2-c2ccc(Br)cc2)c1	55*	.	6	-2
COc1ccc(CCNC/C=C/c2ccccc2)cc1	-1	-3	51*	-1
CC(C)(CNC(=O)c1cc2ccccc2o1)N1CCOCC1	-5	-3	67*	0
CC1CC(C)CN(Cc2nc(N)nc(Nc3ccccc3)n2)C1 (stereo not drawn)	-5	3	-7	.
COc1ccc2nc(NN=C(C)c3ccccn3)cc(C)c2c1	-7	70*	5	-1
O=C(N[C@@H]1CC[C@H](CC(=O)N2CCc3ccccc3C2)O[C@H]1CO)C1CCC1	.	5	.	.
COCCN(C(=O)CSc1nnc(-c2cccc(C)c2)n1C)c1c(N)n(Cc2ccccc2)c(=O)[nH]c1=O	8	0	0	-1
C[C@@H]1CN([C@@H](C)CO)C(=O)Cc2cc(NC(=O)Cn3cnnn3)ccc2O[C@H]1CN(C)CC1CC1	.	-12	.	.
O=C(NCc1nnc(SCC(=O)N2CCCCCC2)o1)c1ccccc1F	-2	2	-8	-1
Cc1c(NC(=O)c2cc(-c3ccc(O)cc3)on2)c(=O)n(-c2ccccc2)n1C	-6	-7	35*	-1
Cc1ccc(C)c(N(C(=O)c2csnn2)C(C(=O)NC2CCCCC2)c2ccncc2)c1 (stereo not drawn)	-4	-1	-1	-4
C[C@@H]1CN([C@@H](C)CO)C(=O)c2cc(-c3ccccc3)cnc2O[C@@H]1CN(C)C(=O)Cc1ccccn1	.	-4	.	.
Cc1cccc(S(=O)(=O)N2CCCCN3[C@@H](CO)[C@@H](c4ccc(C#C[C@@H](C)O)cc4)[C@@H]3C2)c1	.	11	.	.
COc1cccc(C2(O)CCN(C(=O)c3cccs3)CC2)c1	-4	25	-18	.
CC(C)NC(=O)N(C)C[C@H]1OCCCC[C@@H](C)Oc2ccc(NC(=O)CCC(F)(F)F)cc2C(=O)N([C@@H](C)CO)C[C@@H]1C	.	-3	.	.
COc1ccc(NC(=O)N(C)C[C@@H]2Oc3ccc(NC(=O)Cc4cn(C)c5ccccc45)cc3CC(=O)N([C@H](C)CO)C[C@H]2C)cc1	.	-19	.	.
CCOc1ccc(S(=O)(=O)Nc2ccc(C(=O)N(CC)CC(=O)NCc3cccs3)cc2)cc1	55*	.	.	.
SMILES	CaV13 ICDI inh	ARNT TACC3 PPI	CAL PDZ FP-1	CAL PDZ FP-2
O=C(/C=C/c1ccccc1Cl)N1CCOCC1	-19	-5	-6	-4
CSc1nc(C)cc(Oc2ccc(OCC(N)=O)nn2)n1	-2	-3	-2	1
COc1ccc(Br)cc1CNc1ccc2[nH]c(=O)[nH]c2c1	-4	11	67*	-1
CNC(=S)N/N=C/c1cc(Br)cc(Br)c1O	-5	48*	-1	-3
CO[C@H]1CC[C@@H]2CCOc3ccc(C#N)cc3C(=O)N(C)C[C@H](OC)[C@@H](C)C(=O)N(C)C[C@@H]1O2	.	0	.	.
CCN(C(=O)CN1C(=O)/C(=C/c2ccccc2)SC1=S)C1CCS(=O)(=O)C1 (stereo not drawn)	-12	-3	72*	0
Cc1noc(C)c1NC(=O)Nc1ccc2c(c1)C(=O)N([C@@H](C)CO)C[C@H](C)[C@H](CN(C)C)OCCCC[C@H](C)O2	.	23	.	.
O=C(N/N=C/c1ccccc1O)c1cc[n+]([O-])cc1	-3	63*	-1	1
CN(C)S(=O)(=O)N1CCN(S(=O)(=O)c2ccccc2)CC1	-5	1	59*	0
Cc1ccc2c(CC(=O)N3CCN(S(=O)(=O)c4ccc5c(c4)OCCO5)CC3)coc2c1	-4	1	58*	0
O=C(CC1CC1)N1CC[C@@H]2[C@@H](CO)Nc3ccc(-c4cccc(F)c4)cc3[C@@H]21	.	0	.	.
COc1ccccc1CN1CCNC(=O)C1CC(=O)NCc1c(C)n[nH]c1C (stereo not drawn)	-4	-1	51*	.
Nc1ccc(N)c(C(=O)O)c1	.	47*	0	1
CC(=O)Oc1ccccc1/C=C/c1nc2ccccc2c(=O)o1	-21	0	0	0
CCCC(=O)Nc1ccc2c(c1)C(=O)N(C)[C@@H]1CC[C@@H](CC(=O)Nc3cn(C)nc3C)O[C@H]1CO2	.	10	.	.
Cc1nn(-c2cccc(Cl)c2)c2nc(C(F)(F)F)[nH]c(=O)c12	-3	-4	43*	-2
O=C(NC(=S)Nc1ccc(S(=O)(=O)Nc2nccs2)cc1)c1ccc(F)cc1	-4	2	54*	-2
CCN(CC)CC(=O)NCC1(c2ccccc2)CCCC1	-2	-2	0	-2
Cc1cccc2sc(NNC(=O)c3ccc(S(=O)(=O)N4CC(C)CC(C)C4)cc3)nc12 (stereo not drawn)	6	49*	-6	0
C[C@H](CO)N1C[C@H](C)[C@@H](CN(C)C(=O)C2CC2)Oc2cc(-c3cccc(F)c3)ccc2S1(=O)=O	.	-3	.	.
CC=Cc1ccc2n(c1=O)C[C@H]1[C@H](CO)[C@@H](C(=O)N3CCc4ccccc4C3)N(C(=O)C3CC3)[C@@H]21 (mixture of isomers)	.	7	.	.
CCC(=O)N1CN(S(=O)(=O)c2ccc(C)cc2)CC1C (stereo not drawn)	-6	-3	42*	0
COc1ccc(CNC(=O)C[C@@H]2C[C@@H]3c4cc(NC(=O)CN(C)C)ccc4O[C@@H]3[C@H](CO)O2)cc1	.	-7	.	.
S=C(N/N=C/c1ccccc1)N1CCOCC1	-5	46*	-4	0
Cc1nnc(C)n1/N=C/c1c(O)ccc2ccccc12	-21	9	-5	1
CCOc1cc(C)c(Cl)cc1S(=O)(=O)N(CC)CC	-5	-5	74*	-1
CO[C@H]1CN(C)C(=O)c2cc(NS(=O)(=O)CC(F)(F)F)ccc2OC[C@@H](C)N(Cc2nccs2)C[C@H]1C	.	27	.	.
CN(C)/C=C/C(=O)c1ccc(F)cc1	-6	2	1	-2

Screens as filed in PubChem BioAssay.
